The target of one test is interleukin-1β (IL-1β) (Homo sapiens, UniProt P01584). Briefly: Reverse micelle. The class given is binding. The conditions noted are these: RM encapsulated IL-1β.
The target in test [1] is E. coli dihydrofolate reductase (ecDHFR) (Escherichia coli, UniProt P0ABQ4). In words: NMR 15N-HSQC titration of model fragments binding to ecDHFR. The method, boiled down:
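15N-ecDHFR at 100 μM, in bulk buffer (20 mM Tris pH 8.5, 100 mM NaCl, 10 mM DTT, 0.02% azide) or in reverse micelles (52.5 mM 10MAG, 18 mM LDAO, 4.5 mM DTAB, hexanol, pentane; W0 15; 5 mM in water core). Titrated with fragment. 15N-HSQC at 25 °C, 1024 × 64 complex points, 32 scans. Chemical shift perturbations fitted for Kd; error from fitting.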

From article PMC7051832 (ACS chemical biology, 2019) come the findings set out here.

The structures appear in SMILES notation.

Sequence of E. coli dihydrofolate reductase (ecDHFR) (P0ABQ4 whole entry, the tested form may be a part): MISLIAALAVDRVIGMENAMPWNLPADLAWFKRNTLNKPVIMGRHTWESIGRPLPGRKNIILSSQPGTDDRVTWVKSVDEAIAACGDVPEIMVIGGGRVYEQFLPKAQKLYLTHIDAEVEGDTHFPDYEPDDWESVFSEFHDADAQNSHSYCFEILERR
Sequence of interleukin-1β (IL-1β) (P01584 117-269): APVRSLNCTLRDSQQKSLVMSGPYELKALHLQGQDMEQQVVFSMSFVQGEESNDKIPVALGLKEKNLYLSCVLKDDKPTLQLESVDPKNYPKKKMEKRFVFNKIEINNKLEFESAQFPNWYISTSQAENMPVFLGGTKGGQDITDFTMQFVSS

`OCc1ccc2nccn2c1` [imidazo[1,2-a]pyridine-6-ylmethanol]: on interleukin-1β (IL-1β), the “binding sites on the protein surface” value is recorded as “bound to multiple sites on the protein surface”.

In general, Kd refers to the equilibrium constant for the complex coming apart. A lower Kd goes with tighter binding. Take `NC(=O)c1ccc[n+]([C@@H]2O[C@H](COP(=O)([O-])OP(=O)(O)OC[C@H]3O[C@@H](n4cnc5c(N)ncnc54)[C@H](OP(=O)(O)O)[C@@H]3O)[C@@H](O)[C@H]2O)c1` [NADP^+]: in test [1] (binding to ecDHFR, natural cofactor, NMR titration), binding was put at a Kd of 9 ± 2 µM. In addition, in test [1] (same absolute amounts of protein and ligand, both bulk and RM samples), the “degree of saturation of the protein” value is “saturated the enzyme in both bulk and RM samples”.
